Results published in ChEMBL document CHEMBL1157665, “Novel 4-thiazolidinone derivatives as potential antifungal and antibacterial drugs” (2010).
In brackets after ≈: the same amount, converted by molar mass.

Columns and labels:
[1] = system: Escherichia coli; test: Antibacterial activity against Escherichia coli ATCC 35210 after 72 hrs by serial sub-cultivation method; format: functional; conditions: ATCC 35210, 72 h
Method in brief: (§1)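 MBC was found by serial sub-cultivation of 2 µl from the MIC wells into plates holding 100 µl broth per well, then incubation for 72 h. MBC is the lowest concentration with no visible growth, i.e. 99.5% killing of the original inoculum. Bacterial inoculum was 1.0 × 10^4 cfu per well in LB broth. Duplicate, repeated three times.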

[2] = system: Aspergillus versicolor; test: Antifungal activity against Aspergillus versicolor ATCC 11730 after 72 hrs by serial sub-cultivation method; format: functional; conditions: ATCC 11730, 72 h
Method in brief: (§2)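 MFC was found by serial sub-cultivation of 2 µl into plates holding 100 µl broth per well, then incubation 72 h at 28 °C. MFC is the lowest concentration with no visible growth, taken as 99.5% killing of the original inoculum. Spore inocula came from malt agar cultures washed with 0.85% saline and 0.1% Tween 80.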

[3] = system: Penicillium ochrochloron; test: Antifungal activity against Penicillium ochrochloron ATCC 9112 after 72 hrs by serial sub-cultivation method; format: functional; conditions: ATCC 9112, 72 h; method in brief: as §2
[4] = system: Pseudomonas aeruginosa; test: Antibacterial activity against Pseudomonas aeruginosa ATCC 27853 after 24 hrs; format: functional; conditions: ATCC 27853, 24 h
Method in brief: (§3)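 Broth microdilution MIC in 96-well plates. Compounds in LB broth with bacterial inoculum of 1.0 × 10^4 cfu per well, from suspensions adjusted with sterile saline to 1.0 × 10⁵ CFU/ml. Incubated 24 h at […] as printed. MIC taken as the lowest concentration with no visible growth under the binocular microscope. OD at 655 nm also read against blank. Streptomycin and ampicillin as positive controls. Duplicate, repeated three times.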

[5] = system: Talaromyces funiculosus; test: Antifungal activity against Penicillium funiculosum ATCC 36839 after 72 hrs by serial dilution method; format: functional; conditions: ATCC 36839, 72 h
Method in brief: (§4)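 Fungi were kept on malt agar at 4 °C and sub-cultured monthly. Spores were washed off the agar with sterile 0.85% saline containing 0.1% Tween 80 (v/v). Modified microdilution in 96-well plates. MIC is the lowest concentration with no visible growth under the binocular microscope. Inoculum checked on malt agar for contamination and validity.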

[6] = system: Staphylococcus aureus; test: Antibacterial activity against Staphylococcus aureus ATCC 6538 after 72 hrs by serial sub-cultivation method; format: functional; conditions: ATCC 6538, 72 h; method in brief: as §1
[7] = system: Listeria monocytogenes; test: Antibacterial activity against Listeria monocytogenes NCTC 7973 after 72 hrs by serial sub-cultivation method; format: functional; conditions: NCTC 7973, 72 h; method in brief: as §1
[8] = system: Aspergillus versicolor; test: Antifungal activity against Aspergillus versicolor ATCC 11730 after 72 hrs by serial dilution method; format: functional; conditions: ATCC 11730, 72 h; method in brief: as §4
[9] = system: Bacillus cereus; test: Antibacterial activity against Bacillus cereus clinical isolate after 24 hrs; format: functional; method in brief: as §3
[10] = system: Trichoderma viride; test: Antifungal activity against Trichoderma viride IAM 5061 after 72 hrs by serial dilution method; format: functional; conditions: IAM 5061, 72 h; method in brief: as §4
[11] = system: Salmonella typhimurium; test: Antibacterial activity against Salmonella Typhimurium ATCC 13311 after 24 hrs; format: functional, Salmonella enterica subsp. enterica serovar Typhimurium; conditions: Salmonella enterica, ATCC 13311, 24 h; method in brief: as §3
[12] = system: Staphylococcus aureus; test: Antibacterial activity against Staphylococcus aureus ATCC 6538 after 24 hrs; format: functional; conditions: ATCC 6538, 24 h; method in brief: as §3
[13] = system: Aspergillus niger; test: Antifungal activity against Aspergillus niger ATCC 6275 after 72 hrs by serial dilution method; format: functional; conditions: ATCC 6275, 72 h; method in brief: as §4
[14] = system: Penicillium ochrochloron; test: Antifungal activity against Penicillium ochrochloron ATCC 9112 after 72 hrs by serial dilution method; format: functional; conditions: ATCC 9112, 72 h; method in brief: as §4
[15] = system: Talaromyces funiculosus; test: Antifungal activity against Penicillium funiculosum ATCC 36839 after 72 hrs by serial sub-cultivation method; format: functional; conditions: ATCC 36839, 72 h; method in brief: as §2
[16] = system: Fulvia fulva; test: Antifungal activity against Fulvia fulva TK 5318 after 72 hrs by serial dilution method; format: functional; conditions: TK 5318, 72 h; method in brief: as §4
[17] = system: Micrococcus flavus; test: Antibacterial activity against Micrococcus flavus ATCC 10240 after 72 hrs by serial sub-cultivation method; format: functional; conditions: ATCC 10240, 72 h; method in brief: as §1
[18] = system: Proteus mirabilis; test: Antibacterial activity against Proteus mirabilis after 72 hrs by serial sub-cultivation method; format: functional; method in brief: as §1
[19] = system: Aspergillus niger; test: Antifungal activity against Aspergillus niger ATCC 6275 after 72 hrs by serial sub-cultivation method; format: functional; conditions: ATCC 6275, 72 h; method in brief: as §2
[20] = system: Bacillus cereus; test: Antibacterial activity against Bacillus cereus clinical isolate after 72 hrs by serial sub-cultivation method; format: functional; method in brief: as §1
[21] = system: Aspergillus fumigatus; test: Antifungal activity against Aspergillus fumigatus plant isolate after 72 hrs by serial sub-cultivation method
[22] = system: Pseudomonas aeruginosa; test: Antibacterial activity against Pseudomonas aeruginosa ATCC 27853 after 72 hrs by serial sub-cultivation method; format: functional; conditions: ATCC 27853, 72 h; method in brief: as §1
[23] = system: Aspergillus flavus; test: Antifungal activity against Aspergillus flavus ATCC 9643 after 72 hrs by serial dilution method; format: functional; conditions: ATCC 9643, 72 h; method in brief: as §4
[24] = system: Aspergillus flavus; test: Antifungal activity against Aspergillus flavus ATCC 9643 after 72 hrs by serial sub-cultivation method; format: functional; conditions: ATCC 9643, 72 h; method in brief: as §2
[25] = system: Fulvia fulva; test: Antifungal activity against Fulvia fulva TK 5318 after 72 hrs by serial sub-cultivation method; format: functional; conditions: TK 5318, 72 h; method in brief: as §2
[26] = system: Proteus mirabilis; test: Antibacterial activity against Proteus mirabilis after 24 hrs; format: functional; method in brief: as §3
[27] = system: Escherichia coli; test: Antibacterial activity against Escherichia coli ATCC 35210 after 24 hrs; format: functional; conditions: ATCC 35210, 24 h; method in brief: as §3
[28] = system: Micrococcus flavus; test: Antibacterial activity against Micrococcus flavus ATCC 10240 after 24 hrs; format: functional; conditions: ATCC 10240, 24 h; method in brief: as §3
[29] = system: Listeria monocytogenes; test: Antibacterial activity against Listeria monocytogenes NCTC 7973 after 24 hrs; format: functional; conditions: NCTC 7973, 24 h; method in brief: as §3
[30] = system: Salmonella typhimurium; test: Antibacterial activity against Salmonella Typhimurium ATCC 13311 after 72 hrs by serial sub-cultivation method; format: functional, Salmonella enterica subsp. enterica serovar Typhimurium; conditions: Salmonella enterica, ATCC 13311, 72 h; method in brief: as §1
[31] = system: Aspergillus fumigatus; test: Antifungal activity against Aspergillus fumigatus plant isolate after 72 hrs by serial dilution method
[32] = system: Trichoderma viride; test: Antifungal activity against Trichoderma viride IAM 5061 after 72 hrs by serial sub-cultivation method; format: functional; conditions: IAM 5061, 72 h; method in brief: as §2

Row | MIC [4] | MIC [5] | MIC [8] | MIC [9] | MIC [10] | MIC [11] | MIC [12] | MIC [13] | MIC [14] | MIC [16] | Compound | MBC [1] | MFC [2] | MFC [3] | MBC [6] | MBC [7] | MFC [15] | MBC [17] | MBC [18] | MFC [19] | MBC [20] | also measured
1 | 21.5 µM (≈ 10 µg/mL) | 10.8 µM (≈ 5.04 µg/mL) | 10.8 µM (≈ 5.04 µg/mL) | 10.8 µM (≈ 5.04 µg/mL) | 10.8 µM (≈ 5.04 µg/mL) | 21.5 µM (≈ 10 µg/mL) | 16.1 µM (≈ 7.51 µg/mL) | 16.1 µM (≈ 7.51 µg/mL) | 10.8 µM (≈ 5.04 µg/mL) | 5.4 µM (≈ 2.52 µg/mL) | O=C1N/C(=N/c2nc(C34CC5CC(CC(C5)C3)C4)cs2)S/C1=C\c1ccccc1[N+](=O)[O-] | 43 µM (≈ 20.1 µg/mL) | 16.1 µM (≈ 7.51 µg/mL) | 21.5 µM (≈ 10 µg/mL) | 21.5 µM (≈ 10 µg/mL) | 43 µM (≈ 20.1 µg/mL) | 21.5 µM (≈ 10 µg/mL) | 43 µM (≈ 20.1 µg/mL) | 64.5 µM (≈ 30.1 µg/mL) | 21.5 µM (≈ 10 µg/mL) | 21.5 µM (≈ 10 µg/mL) | MFC [21]: 21.5 µM (≈ 10 µg/mL); MBC [22]: 43 µM (≈ 20.1 µg/mL); MIC [23]: 16.1 µM (≈ 7.51 µg/mL); MFC [24]: 21.5 µM (≈ 10 µg/mL); MFC [25]: 10.8 µM (≈ 5.04 µg/mL); MIC [26]: 43 µM (≈ 20.1 µg/mL); MIC [27]: 21.5 µM (≈ 10 µg/mL); MIC [28]: 21.5 µM (≈ 10 µg/mL); MIC [29]: 21.5 µM (≈ 10 µg/mL); MBC [30]: 43 µM (≈ 20.1 µg/mL); MIC [31]: 10.8 µM (≈ 5.04 µg/mL); MFC [32]: 21.5 µM (≈ 10 µg/mL)
2 | 16.4 µM (≈ 7.67 µg/mL) | 16.4 µM (≈ 7.67 µg/mL) | 16.4 µM (≈ 7.67 µg/mL) | 11 µM (≈ 5.14 µg/mL) | 11 µM (≈ 5.14 µg/mL) | 21.9 µM (≈ 10.2 µg/mL) | 21.9 µM (≈ 10.2 µg/mL) | 16.4 µM (≈ 7.67 µg/mL) | 16.4 µM (≈ 7.67 µg/mL) | 11 µM (≈ 5.14 µg/mL) | COc1cc(/C=C2\S/C(=N\c3nc(C45CC6CC(CC(C6)C4)C5)cs3)NC2=O)ccc1O | 16.4 µM (≈ 7.67 µg/mL) | 21.9 µM (≈ 10.2 µg/mL) | 21.9 µM (≈ 10.2 µg/mL) | 43.8 µM (≈ 20.5 µg/mL) | 21.9 µM (≈ 10.2 µg/mL) | 21.9 µM (≈ 10.2 µg/mL) | 21.9 µM (≈ 10.2 µg/mL) | 65.7 µM (≈ 30.7 µg/mL) | 21.9 µM (≈ 10.2 µg/mL) | 21.9 µM (≈ 10.2 µg/mL) | MFC [21]: 21.9 µM (≈ 10.2 µg/mL); MBC [22]: 43.8 µM (≈ 20.5 µg/mL); MIC [23]: 16.4 µM (≈ 7.67 µg/mL); MFC [24]: 21.9 µM (≈ 10.2 µg/mL); MFC [25]: 21.9 µM (≈ 10.2 µg/mL); MIC [26]: 43.8 µM (≈ 20.5 µg/mL); MIC [27]: 11 µM (≈ 5.14 µg/mL); MIC [28]: 11 µM (≈ 5.14 µg/mL); MIC [29]: 11 µM (≈ 5.14 µg/mL); MBC [30]: 43.8 µM (≈ 20.5 µg/mL); MIC [31]: 16.4 µM (≈ 7.67 µg/mL); MFC [32]: 21.9 µM (≈ 10.2 µg/mL)
